ChEMBL document CHEMBL1142894, “Preparation of 5-aryl-3-alkylthio-l,2,4-triazoles and corresponding sulfones with antiinflammatory-analgesic activity” (Bioorg Med Chem, 2007)
The source made the active and inactive calls. The rule behind the calls is not given here.

What was measured:
Mus musculus [1] = test: Inhibition of carrageenan-induced paw edema in Swiss albino mouse at 200 mg/kg, po after 180 mins relative to control; assay type: functional; details: 3 h
Method in brief: (§1)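 Oral dosing in 0.5% CMC; vehicle to controls. Then carrageenan (0.5 mg/25 ll, freshly suspended in 154 mM saline) injected into the right hind paw subplantar tissue; saline into the left paw. Right-left footpad thickness difference measured by dial gauge calliper every 90 min over 6 h. Inhibition % is relative to vehicle control. n = 6; mean ± SEM.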

Mus musculus [2] = test: Antiinflammatory activity against carrageenan-induced paw edema in Swiss albino mouse assessed as swelling thickness at 100 mg/kg, po after 180 mins; assay type: functional; method in brief: as §1
Mus musculus [3] = test: Inhibition of p-benzoquinone-induced writhing in Swiss albino mouse at 200 mg/kg, po relative to control; assay type: functional
Method in brief: (§2)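 Mice, n = 6 per group, dosed orally with a suspension in 0.5% sodium CMC. 60 min later, 0.1 ml/10 g of 2.5% […] p-benzoquinone in distilled water given ip. Abdominal writhes counted per animal for 15 min, starting 5 min after injection. Expressed as % change in mean writhing count versus vehicle controls.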

Mus musculus [4] = test: Inhibition of carrageenan-induced paw edema in Swiss albino mouse at 200 mg/kg, po after 90 mins relative to control; assay type: functional; details: 1.5 h; method in brief: as §1
Mus musculus [5] = test: Inhibition of carrageenan-induced paw edema in Swiss albino mouse at 50 mg/kg, po after 180 mins relative to control; assay type: functional; details: 3 h; method in brief: as §1
Mus musculus [6] = test: Antiinflammatory activity against carrageenan-induced paw edema in Swiss albino mouse assessed as swelling thickness at 25 mg/kg, po after 270 mins; assay type: functional; method in brief: as §1
Mus musculus [7] = test: Antiinflammatory activity against carrageenan-induced paw edema in Swiss albino mouse assessed as swelling thickness at 100 mg/kg, po after 270 mins; assay type: functional; method in brief: as §1
Mus musculus [8] = test: Antiinflammatory activity against carrageenan-induced paw edema in Swiss albino mouse assessed as swelling thickness at 50 mg/kg, po after 180 mins; assay type: functional; method in brief: as §1
Mus musculus [9] = test: Antiinflammatory activity against carrageenan-induced paw edema in Swiss albino mouse assessed as swelling thickness at 50 mg/kg, po after 360 mins; assay type: functional; method in brief: as §1
Mus musculus [10] = test: Inhibition of carrageenan-induced paw edema in Swiss albino mouse at 50 mg/kg, po after 270 mins relative to control; assay type: functional; details: 4.5 h
Method in brief: (§3)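 Mice, n = 6 per group. Test agent given orally as a suspension in 0.5% sodium CMC in distilled water; controls received vehicle only. Afterwards, 0.5 mg/25 ll carrageenan in saline (154 mM NaCl) injected subplantar into the right hind paw, saline into the left. Right-minus-left footpad thickness measured by dial gauge caliper every 90 min for 6 h. Inhibition is relative to vehicle-control group means.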

Mus musculus [11] = test: Gastric-ulcerogenic effect in Swiss albino mouse assessed as lesions at 50 mg/kg, po; assay type: functional, organism-based; parameters: dose 50 mg/kg
Method in brief: (§4)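 Mice killed under deep ether anesthesia 3 h after the writhing test; the oral dose in 0.5% CMC was the one used in that test. Stomachs removed, opened along the great curvature and examined under a dissecting microscope for lesions or bleeding. Reported as ratio of ulceration; n = 6.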

Mus musculus [12] = test: Antiinflammatory activity against carrageenan-induced paw edema in Swiss albino mouse assessed as swelling thickness at 200 mg/kg, po after 360 mins; assay type: functional; method in brief: as §1
Mus musculus [13] = test: Antiinflammatory activity against carrageenan-induced paw edema in Swiss albino mouse assessed as swelling thickness at 200 mg/kg, po after 270 mins; assay type: functional; method in brief: as §1
Mus musculus [14] = test: Inhibition of carrageenan-induced paw edema in Swiss albino mouse at 50 mg/kg, po after 90 mins relative to control; assay type: functional; details: 1.5 h; method in brief: as §3
Mus musculus [15] = test: Acute toxicity in Swiss albino mouse assessed as lethal effect at 25 mg/kg/day, po after 72 hrs; assay type: organism-based; parameters: route oral; details: in vivo
Method in brief: (§5)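 Oral single dose suspended in 0.5% carboxymethylcellulose, given after a 24 h fast; food and water returned 1 h after dosing. Vehicle-only controls. Mice observed at 1 h, then once daily for 72 h, for toxic signs and mortality.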

Mus musculus [16] = test: Antiinflammatory activity against carrageenan-induced paw edema in Swiss albino mouse assessed as swelling thickness at 100 mg/kg, po after 90 mins; assay type: functional; method in brief: as §1
Mus musculus [17] = test: Inhibition of carrageenan-induced paw edema in Swiss albino mouse at 100 mg/kg, po after 360 mins relative to control; assay type: functional; details: 6 h; method in brief: as §1
Mus musculus [18] = test: Acute toxicity in Swiss albino mouse assessed as lethal effect at 200 mg/kg/day, po after 72 hrs; assay type: organism-based; parameters: route oral; details: in vivo; method in brief: as §5
Mus musculus [19] = test: Inhibition of carrageenan-induced paw edema in Swiss albino mouse at 200 mg/kg, po after 270 mins relative to control; assay type: functional; details: 4.5 h; method in brief: as §1
Mus musculus [20] = test: Inhibition of carrageenan-induced paw edema in Swiss albino mouse at 25 mg/kg, po after 270 mins relative to control; assay type: functional; details: 4.5 h; method in brief: as §1
Mus musculus [21] = test: Antiinflammatory activity against carrageenan-induced paw edema in Swiss albino mouse assessed as swelling thickness at 25 mg/kg, po after 90 mins; assay type: functional; method in brief: as §1
Mus musculus [22] = test: Antiinflammatory activity against carrageenan-induced paw edema in Swiss albino mouse assessed as swelling thickness at 25 mg/kg, po after 180 mins; assay type: functional; method in brief: as §1
Mus musculus [23] = test: Antiinflammatory activity against carrageenan-induced paw edema in Swiss albino mouse assessed as swelling thickness at 200 mg/kg, po after 180 mins; assay type: functional; method in brief: as §1
Mus musculus [24] = test: Analgesic activity against p-benzoquinone-induced abdominal constriction in Swiss albino mouse assessed as number of writhings at 50 mg/kg, po; assay type: functional, Abdomen
Method in brief: (§6)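 Test samples given orally in 0.5% CMC; vehicle to controls. 60 min later, 2.5% (v/v) p-benzoquinone in distilled water, 0.1 ml/10 g, given i.p. Mice housed singly; writhes counted for 15 min starting 5 min after injection. Activity is % change from vehicle controls. n = 6; mean ± SEM.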

Mus musculus [25] = test: Inhibition of carrageenan-induced paw edema in Swiss albino mouse at 100 mg/kg, po after 270 mins relative to control; assay type: functional; details: 4.5 h; method in brief: as §1
Mus musculus [26] = test: Antiinflammatory activity against carrageenan-induced paw edema in Swiss albino mouse assessed as swelling thickness at 25 mg/kg, po after 360 mins; assay type: functional; method in brief: as §1
Mus musculus [27] = test: Acute toxicity in Swiss albino mouse assessed as lethal effect at 100 mg/kg/day, po after 72 hrs; assay type: organism-based; parameters: route oral; details: in vivo; method in brief: as §5
Mus musculus [28] = test: Analgesic activity against p-benzoquinone-induced abdominal constriction in Swiss albino mouse assessed as number of writhings at 200 mg/kg, po; assay type: functional, Abdomen; method in brief: as §6
Mus musculus [29] = test: Inhibition of p-benzoquinone-induced writhing in Swiss albino mouse at 50 mg/kg, po relative to control; assay type: functional; method in brief: as §2
Mus musculus [30] = test: Inhibition of p-benzoquinone-induced writhing in Swiss albino mouse at 25 mg/kg, po relative to control; assay type: functional; method in brief: as §2
Mus musculus [31] = test: Antiinflammatory activity against carrageenan-induced paw edema in Swiss albino mouse assessed as swelling thickness at 100 mg/kg, po after 360 mins; assay type: functional; method in brief: as §1
Mus musculus [32] = test: Inhibition of carrageenan-induced paw edema in Swiss albino mouse at 50 mg/kg, po after 360 mins relative to control; assay type: functional; details: 6 h; method in brief: as §3
Mus musculus [33] = test: Inhibition of carrageenan-induced paw edema in Swiss albino mouse at 100 mg/kg, po after 180 mins relative to control; assay type: functional; details: 3 h; method in brief: as §1
Mus musculus [34] = test: Analgesic activity against p-benzoquinone-induced abdominal constriction in Swiss albino mouse assessed as number of writhings at 100 mg/kg, po; assay type: functional, Abdomen; method in brief: as §6
Mus musculus [35] = test: Antiinflammatory activity against carrageenan-induced paw edema in Swiss albino mouse assessed as swelling thickness at 50 mg/kg, po after 270 mins; assay type: functional; method in brief: as §1
Mus musculus [36] = test: Inhibition of p-benzoquinone-induced writhing in Swiss albino mouse at 100 mg/kg, po relative to control; assay type: functional; method in brief: as §2
Mus musculus [37] = test: Acute toxicity in Swiss albino mouse assessed as lethal effect at 50 mg/kg/day, po after 72 hrs; assay type: organism-based; parameters: route oral; details: in vivo; method in brief: as §5
Mus musculus [38] = test: Inhibition of carrageenan-induced paw edema in Swiss albino mouse at 25 mg/kg, po after 360 mins relative to control; assay type: functional; details: 6 h; method in brief: as §1
Mus musculus [39] = test: Inhibition of carrageenan-induced paw edema in Swiss albino mouse at 25 mg/kg, po after 90 mins relative to control; assay type: functional; details: 1.5 h; method in brief: as §1
Mus musculus [40] = test: Inhibition of carrageenan-induced paw edema in Swiss albino mouse at 200 mg/kg, po after 360 mins relative to control; assay type: functional; details: 6 h; method in brief: as §1
Mus musculus [41] = test: Inhibition of carrageenan-induced paw edema in Swiss albino mouse at 100 mg/kg, po after 90 mins relative to control; assay type: functional; details: 1.5 h; method in brief: as §1
Mus musculus [42] = test: Antiinflammatory activity against carrageenan-induced paw edema in Swiss albino mouse assessed as swelling thickness at 50 mg/kg, po after 90 mins; assay type: functional; method in brief: as §1
Mus musculus [43] = test: Inhibition of carrageenan-induced paw edema in Swiss albino mouse at 25 mg/kg, po after 180 mins relative to control; assay type: functional; details: 3 h; method in brief: as §1
Mus musculus [44] = test: Gastric-ulcerogenic effect in Swiss albino mouse assessed as lesions at 25 mg/kg, po; assay type: functional, organism-based; parameters: dose 25 mg/kg; method in brief: as §4
Mus musculus [45] = test: Antiinflammatory activity against carrageenan-induced paw edema in Swiss albino mouse assessed as swelling thickness at 200 mg/kg, po after 90 mins; assay type: functional; method in brief: as §1
Mus musculus [46] = test: Analgesic activity against p-benzoquinone-induced abdominal constriction in Swiss albino mouse assessed as number of writhings at 25 mg/kg, po; assay type: functional, Abdomen; method in brief: as §6

CS(=O)(=O)c1nc(-c2ccccc2Cl)n[nH]1
inhibition in vivo at 200 mg/kg (Mus musculus [1]): 8.1%
Activity (Mus musculus [2]): 39 10^-2mm
inhibition in vivo at 200 mg/kg (Mus musculus [3]): 11.9%
inhibition in vivo at 200 mg/kg (Mus musculus [4]): 6.4%
inhibition in vivo at 50 mg/kg (Mus musculus [5]): 30.6%
Activity (Mus musculus [6]): 60.2 10^-2mm
Activity (Mus musculus [7]): 41.3 10^-2mm
Activity (Mus musculus [8]): 41.2 10^-2mm
Activity (Mus musculus [9]): 45.5 10^-2mm
inhibition in vivo at 50 mg/kg (Mus musculus [10]): 33.5%
Activity (Mus musculus [11]): Active
Activity (Mus musculus [12]): 65.1 10^-2mm
Activity (Mus musculus [13]): 59.8 10^-2mm
inhibition in vivo at 50 mg/kg (Mus musculus [14]): 26.5%
Activity (Mus musculus [15]): Non-toxic
Activity (Mus musculus [16]): 35 10^-2mm
inhibition in vivo at 100 mg/kg (Mus musculus [17]): 35.3%
Activity (Mus musculus [18]): Non-toxic
inhibition in vivo at 200 mg/kg (Mus musculus [19]): 7.7%
inhibition in vivo at 25 mg/kg (Mus musculus [20]): 7.1%
Activity (Mus musculus [21]): 49.1 10^-2mm
Activity (Mus musculus [22]): 56.9 10^-2mm
Activity (Mus musculus [23]): 54.6 10^-2mm
Activity (Mus musculus [24]): 30.4
inhibition in vivo at 100 mg/kg (Mus musculus [25]): 29.8%
Activity (Mus musculus [26]): 67.1 10^-2mm
Activity (Mus musculus [27]): Non-toxic
Activity (Mus musculus [28]): 45.3
inhibition in vivo at 50 mg/kg (Mus musculus [29]): 40.9%
inhibition in vivo at 25 mg/kg (Mus musculus [30]): 21.9%
Activity (Mus musculus [31]): 44.5 10^-2mm
inhibition in vivo at 50 mg/kg (Mus musculus [32]): 36.8%
inhibition in vivo at 100 mg/kg (Mus musculus [33]): 24.3%
Activity (Mus musculus [34]): 32.2
Activity (Mus musculus [35]): 43.1 10^-2mm
inhibition in vivo at 100 mg/kg (Mus musculus [36]): 31.9%
Activity (Mus musculus [37]): Non-toxic
inhibition in vivo at 25 mg/kg (Mus musculus [38]): 6.8%
inhibition in vivo at 25 mg/kg (Mus musculus [39]): 7.7%
inhibition in vivo at 200 mg/kg (Mus musculus [40]): 9.6%
inhibition in vivo at 100 mg/kg (Mus musculus [41]): 21.9%
Activity (Mus musculus [42]): 39.1 10^-2mm
inhibition in vivo at 25 mg/kg (Mus musculus [43]): 4.2%
Activity (Mus musculus [44]): Active
Activity (Mus musculus [45]): 49.8 10^-2mm
Activity (Mus musculus [46]): 40.1
